These results are taken from PubChem BioAssay.

Unmarked numbers belong to inactive results.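 How the source made its calls: active means growth inhibition above a set limit, 3 SD over mean compound inhibition, in both replicates (cut at about 43% in these data); inconclusive means above the limit in only one replicate; inactive means at or below the limit in both replicates.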

The nature of this experiment: Restrictive medium S. cerevisiae growth inhibition, OD615, pilot screen of yeast lifespan reduction project, restrictive growth control (AID 706).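 Further: modified DeaD lifespan yeast strain shifted to restrictive glucose medium.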 As to conditions: OD615, 48 h, at 10 µM, hits give high values. In a few lines:
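material = engineered S. cerevisiae DeaD strain | buffer or medium = glucose-based CSMM-D restrictive medium | dosing = one concentration, 10 µM final, 0.25% DMSO | schedule = 4 h pre-growth plus 48 h compound exposure, 30 °C | detection = OD615 absorbance reading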
As to `CCOC(=O)C1CCN(C(=O)CN(c2ccc(Cl)c(C(F)(F)F)c2)S(C)(=O)=O)CC1`, the growth inhibition was -8.95%. The figure for `CCOc1ccccc1C(=O)Nc1cc(=O)n(C)c(=O)n1C` is 2.84%; for `Cc1ccc(-c2cc3nc4c(c(=O)n3[nH]2)CCCC4)cc1` it is -22.5%. Under `CCOC(=O)C(C)Sc1nnc(Cc2cc(=O)[nH]c(=O)[nH]2)n1-c1ccc(Cl)cc1` (stereo unspecified) stands -11.5%.

Regarding `c1nc(NCC2CCCO2)c2[nH]cnc2n1` (stereo unspecified), the growth inhibition was -5.46%. The figure for `O=C(Nc1ccc(Cl)cn1)c1cccnc1` is -14.8%; for `O=C1c2ccccc2C(=O)N1C/C=C/CN1C(=O)c2ccccc2C1=O` it is -1.58%. Turning to `O=c1oc2c3c4c(cc2cc1-c1nc2ccccc2[nH]1)CCCN4CCC3`, the growth inhibition is -0.465%.

Consider `CCCCC(=O)NCCc1cc2c(C)ccc(C)c2[nH]c1=O`, for which the growth inhibition was -13.3%. Under `O=C(NCc1ccc(F)cc1)c1cc2ccccn2n1` stands 3.24%. The figure for `COc1cccc(C2C3=C(N=C4SCC(=O)N42)c2ccccc2CC3)c1OC` (stereo unspecified) is -9.8%; for `CCOC(=O)N1CCC(c2cc(=O)n3[nH]c(C)c(-c4ccc(F)cc4)c3n2)CC1` it is 9.87%.

`C=CCn1c(=O)n(CCOC)c(=O)c2sc3ccccc3c21`: the growth inhibition was -5.77%. The figure for `Cc1ccc2cc(CCNC(=O)C(C)C)c(=O)[nH]c2c1C` is -19.7%. The figure for `COc1ccc(S(=O)(=O)N2CCCC2C(=O)Nc2ccc(O)cc2)cc1` (stereo unspecified) is 2.76%; for `Cc1cccc(-n2ncc3c(NCc4cccnc4)ncnc32)c1` it is -8.12%.
